Measurements as given in ChEMBL document CHEMBL3596118, “Synthesis and antiproliferative activity of imidazo[1,2-a]pyrimidine Mannich bases” (2015).

What was measured:
Format in all cases: functional
A549 = test: Growth inhibition of human A549 cells after 48 hrs by SRB assay; settings: A549, 48 h
Procedure, shortened: (§1)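 Cells grown in DMEM with 10% FBS, 5% CO2, 37 0C; seeded at densities set by doubling time, incubated 24 hrs, then exposed continuously 48 hrs to 0.01, 0.1, 1, 10, 100 µM; DMSO-treated cells as negative control. Fixed with cold 10% TCA (4 0C, 1 hr), stained 0.057% SRB 30 min, dye dissolved in 10 mM Tris, OD 510 nm; GI50 from [(Ti-Tz)/(C-Tz)]x100 = 50.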

HeLa = test: Growth inhibition of human HeLa cells after 48 hrs by SRB assay; procedure, shortened: as §1
[1] = Growth inhibition of human PANC1 cells after 48 hrs by SRB assay; settings: PANC-1, 48 h; procedure, shortened: as §1
MDA-MB-231 = test: Growth inhibition of human MDA-MB-231 cells after 48 hrs by SRB assay; settings: MDA-MB-231, 48 h; procedure, shortened: as §1

GI50 (A549) | GI50 (HeLa) | GI50 (MDA-MB-231) | Structure (SMILES) | GI50 [1]
210 nM | 1670 nM | 1410 nM | c1ccc(-c2nc3ncccn3c2CN2CCOCC2)cc1 | 770 nM
4040 nM | 1710 nM | 30 nM | Cc1ccn2c(CN3CCCCC3)c(-c3ccccc3)nc2n1 | 20 nM
6890 nM | 4030 nM | 7230 nM | Oc1ccc(-c2nc3ncccn3c2CN2CCCCC2)cc1 | 200 nM
2480 nM | 4760 nM | 1200 nM | Cc1ccn2c(CN3CCCC3)c(-c3ccc(O)cc3)nc2n1 | 7280 nM
50 nM | 70 nM | 70 nM | c1ccc(-c2nc3ncccn3c2CN2CCCC2)cc1 | 60 nM
260 nM | 2280 nM | 30 nM | c1ccc(-c2nc3ncccn3c2CN2CCCCC2)cc1 | 1310 nM
330 nM | 30 nM | 1490 nM | CC(C)(C)c1nc2ncccn2c1CN1CCCCC1 | 4510 nM
5190 nM | 3120 nM | 320 nM | CN(Cc1c(-c2ccccc2)nc2ncccn12)c1ccccc1 | 5760 nM
7390 nM | 450 nM | 350 nM | Cc1ccn2c(CN3CCCCC3)c(C(C)(C)C)nc2n1 | 960 nM
1090 nM | 850 nM | 1430 nM | Cc1ccn2c(CN3CCOCC3)c(-c3ccccc3)nc2n1 | 1830 nM
2570 nM | 160 nM | 320 nM | Cc1ccn2c(CN3CCOCC3)c(-c3ccc(Cl)cc3)nc2n1 | 1170 nM
4150 nM | 180 nM | 4830 nM | Cc1ccn2c(CN3CCCC3)c(-c3ccccc3)nc2n1 | 150 nM
180 nM | 240 nM | 200 nM | c1csc(-c2nc3ncccn3c2CN2CCCC2)c1 | 680 nM
 | 720 nM | 26700 nM | c1ccc(-c2nc3ncccn3c2CN2CCNCC2)cc1 | 9400 nM
 | 930 nM | < 10 nM | CN1CCN(Cc2c(-c3ccccc3)nc3ncccn23)CC1 | 350 nM
 | 4500 nM | 12900 nM | Cc1ccc(S(=O)(=O)N2CCN(Cc3c(-c4ccccc4)nc4ncccn34)CC2)cc1 | 110 nM
 | 3240 nM | 270 nM | c1ccc(-c2nc3ncccn3c2CN2CCN(Cc3c(-c4ccccc4)nc4ncccn34)CC2)cc1 | 140 nM
 | 2800 nM | 2300 nM | Cc1ccc(-c2nc3ncccn3c2CN2CCN(Cc3c(-c4ccc(C)cc4)nc4ncccn34)CC2)cc1 | 380 nM
 | 25600 nM | 4700 nM | Clc1ccc(-c2nc3ncccn3c2CN2CCN(Cc3c(-c4ccc(Cl)cc4)nc4ncccn34)CC2)cc1 | 240 nM
 | 2400 nM | 1100 nM | CC(C)(C)c1nc2ncccn2c1CN1CCN(Cc2c(C(C)(C)C)nc3ncccn23)CC1 | 3900 nM
 | 12700 nM | 15900 nM | Cc1ccn2c(CN3CCN(Cc4c(-c5ccccc5)nc5nc(C)ccn45)CC3)c(-c3ccccc3)nc2n1 | 600 nM
 | 14500 nM | 25700 nM | Cc1ccn2c(CN3CCN(Cc4c(C(C)(C)C)nc5nc(C)ccn45)CC3)c(C(C)(C)C)nc2n1 | 1400 nM
 | 12600 nM | 31600 nM | c1ccc2cc(-c3nc4ncccn4c3CN3CCN(Cc4c(-c5ccc6ccccc6c5)nc5ncccn45)CC3)ccc2c1 | 79400 nM
 | 2720 nM | 210 nM | Clc1ccc(-c2nc3ncccn3c2CN2CCN(Cc3c(-c4ccc(Cl)cc4Cl)nc4ncccn34)CC2)c(Cl)c1 | 27700 nM
 | 9320 nM | 120 nM | COc1cc(OC)n2c(CN3CCN(Cc4c(-c5ccccc5)nc5nc(OC)cc(OC)n45)CC3)c(-c3ccccc3)nc2n1 | 510 nM
 | 930 nM | 7100 nM | c1csc(-c2nc3ncccn3c2CN2CCN(Cc3c(-c4cccs4)nc4ncccn34)CC2)c1 | 3700 nM
 | 480 nM | < 10 nM | Cc1ccccc1-c1nc2ncccn2c1CN1CCN(Cc2c(-c3ccccc3C)nc3ncccn23)CC1 | 120 nM
 | 890 nM | 1000 nM | Brc1ccc(-c2nc3ncccn3c2CN2CCN(Cc3c(-c4ccc(Br)cc4)nc4ncccn34)CC2)cc1 | 60 nM
< 10 nM | 31 nM | 10 nM | COc1cccc2c1C(=O)c1c(O)c3c(c(O)c1C2=O)C[C@@](O)(C(=O)CO)C[C@@H]3O[C@H]1C[C@H](N)[C@H](O)[C@H](C)O1 [DOXORUBICIN] | 10 nM
